Laboratory results taken from ChEMBL document CHEMBL5724801, “EUbOPEN Chemogenomics Library - Multiplex” (2024).
“And” between values parts separate entries of the source, which are not always exact repeats. Equal entries are not always repeated.

Tested on: HEK-293T
Assay: Multiplex assay against HEK293T
Format: toxicity, cell-based
Settings: human
Outline: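 Hoechst33342, BioTracker Green Microtubule Cytoskeleton Dye, MitoTracker Red and Annexin V Alexa Fluor 680 were added to live cells at seeding, and imaging on a CQ1 microscope at 37°C and 5% CO2 followed compound addition. Gating by CellPathfinder machine learning separated cells into Hoechst high-intensity objects or normal cells, then normal cells into healthy, pyknosed or fragmented nuclei, then pyknosed cells into mitotic or apoptotic. Per cents of healthy-nucleus cells are reported for the tubulin, mitochondrial-mass and membrane-permeability phenotypes.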

[1] = 12 h, 1 µM, compound concentration 1 uM
[2] = 12 h, 10 µM, compound concentration 10 uM
[3] = 24 h, 1 µM, compound concentration 1 uM
[4] = 24 h, 10 µM, compound concentration 10 uM
[5] = 48 h, 1 µM, compound concentration 1 uM
[6] = 48 h, 10 µM, compound concentration 10 uM

In the case of Cc1ccc(F)cc1C(=O)Nc1ccc(C(=O)N2Cc3cccn3Cc3ccccc32)c(Cl)c1 [LIXIVAPTAN], the “Population Apoptotic (%)” value [1] is reported as 36% and 40%, the “Population Fragmented Nuclei (%)” value [1] is reported as 5% and 6% and the “Population Healthy Nuclei (%)” value [1] is reported as 83% and 74%. The “Population Hoechst High Intensity Objects (%)” value [1] was 7% and 5%, the “Population Membrane Permeable-Phenotype (%)” value [1] was 0% and the “Population Mitochondria Different-Phenotype (%)” value [1] was 45% and 57%. For the same compound, the “Population Mitotic Cells (%)” value [1] was 63% and 60%, the “Population Normal (%)” value [1] was 92% and 94% and the “Population Pyknosed Nuclei (%)” value [1] was 10% and 19%. The “Population Tubulin-Different-Phenotype (%)” value [1] was 38% and 32%, the “Total Cell Count” value [1] was 486 and 335 and the “Population Apoptotic (%)” value [2] was 46% and 50%. The “Population Fragmented Nuclei (%)” value [2] was 6%, the “Population Healthy Nuclei (%)” value [2] was 70% and 67% and the “Population Hoechst High Intensity Objects (%)” value [2] was 10% and 6%. The “Population Membrane Permeable-Phenotype (%)” value [2] was 0% and 1%, the “Population Mitochondria Different-Phenotype (%)” value [2] was 75% and 81% and the “Population Mitotic Cells (%)” value [2] was 53% and 50%. For the same compound, the “Population Normal (%)” value [2] was 89% and 93%, the “Population Pyknosed Nuclei (%)” value [2] was 22% and 25% and the “Population Tubulin-Different-Phenotype (%)” value [2] was 78% and 67%. The “Total Cell Count” value [2] was 339 and 357, the “Population Apoptotic (%)” value [3] was 30% and 36% and the “Population Fragmented Nuclei (%)” value [3] was 9% and 10%. The “Population Healthy Nuclei (%)” value [3] was 77% and 76%, the “Population Hoechst High Intensity Objects (%)” value [3] was 5% and 7% and the “Population Membrane Permeable-Phenotype (%)” value [3] was 0%. For the same compound, the “Population Mitochondria Different-Phenotype (%)” value [3] was 30% and 42%, the “Population Mitotic Cells (%)” value [3] was 69% and 63% and the “Population Normal (%)” value [3] was 94% and 92%. For the same compound, the “Population Pyknosed Nuclei (%)” value [3] was 13%, the “Population Tubulin-Different-Phenotype (%)” value [3] was 24% and 22% and the “Total Cell Count” value [3] was 595 and 423. The “Population Apoptotic (%)” value [4] was 37% and 58%, the “Population Fragmented Nuclei (%)” value [4] was 5% and 8% and the “Population Healthy Nuclei (%)” value [4] was 69% and 72%. The “Population Hoechst High Intensity Objects (%)” value [4] was 7% and 6%, the “Population Membrane Permeable-Phenotype (%)” value [4] was 0% and the “Population Mitochondria Different-Phenotype (%)” value [4] was 74% and 78%. For the same compound, the “Population Mitotic Cells (%)” value [4] was 62% and 41%, the “Population Normal (%)” value [4] was 92% and 93% and the “Population Pyknosed Nuclei (%)” value [4] was 24% and 19%. For the same compound, the “Population Tubulin-Different-Phenotype (%)” value [4] was 71% and 69%, the “Total Cell Count” value [4] was 392 and 401 and the “Population Apoptotic (%)” value [5] was 22% and 17%. For the same compound, the “Population Fragmented Nuclei (%)” value [5] was 12%, the “Population Healthy Nuclei (%)” value [5] was 80% and the “Population Hoechst High Intensity Objects (%)” value [5] was 2% and 4%. For the same compound, the “Population Membrane Permeable-Phenotype (%)” value [5] was 0%, the “Population Mitochondria Different-Phenotype (%)” value [5] was 19% and 24% and the “Population Mitotic Cells (%)” value [5] was 77% and 82%. For the same compound, the “Population Normal (%)” value [5] was 97% and 95%, the “Population Pyknosed Nuclei (%)” value [5] was 6% and 7% and the “Population Tubulin-Different-Phenotype (%)” value [5] was 17% and 21%. For the same compound, the “Total Cell Count” value [5] was 995 and 643, the “Population Apoptotic (%)” value [6] was 43% and 46% and the “Population Fragmented Nuclei (%)” value [6] was 9% and 11%. For the same compound, the “Population Healthy Nuclei (%)” value [6] was 74%, the “Population Hoechst High Intensity Objects (%)” value [6] was 7% and 8% and the “Population Membrane Permeable-Phenotype (%)” value [6] was 0%. For the same compound, the “Population Mitochondria Different-Phenotype (%)” value [6] was 72% and 71%, the “Population Mitotic Cells (%)” value [6] was 56% and 53% and the “Population Normal (%)” value [6] was 92% and 91%. The “Population Pyknosed Nuclei (%)” value [6] was 16% and 14%, the “Population Tubulin-Different-Phenotype (%)” value [6] was 69% and 59% and the “Total Cell Count” value [6] was 489 and 437.

N[C@@]1(C(=O)O)CO[C@H]2[C@H](C(=O)O)[C@H]21 [LY-379268] was tested, and the “Population Apoptotic (%)” value [1] was 40% and 42%, the “Population Fragmented Nuclei (%)” value [1] was 6% and the “Population Healthy Nuclei (%)” value [1] was 81% and 80%. For the same compound, the “Population Hoechst High Intensity Objects (%)” value [1] was 5% and 10%, the “Population Membrane Permeable-Phenotype (%)” value [1] was 0% and 1% and the “Population Mitochondria Different-Phenotype (%)” value [1] was 38% and 57%. The “Population Mitotic Cells (%)” value [1] was 60% and 57%, the “Population Normal (%)” value [1] was 94% and 89% and the “Population Pyknosed Nuclei (%)” value [1] was 12%. For the same compound, the “Population Tubulin-Different-Phenotype (%)” value [1] was 26% and 18%, the “Total Cell Count” value [1] was 396 and 411 and the “Population Apoptotic (%)” value [2] was 27% and 52%. The “Population Fragmented Nuclei (%)” value [2] was 10% and 8%, the “Population Healthy Nuclei (%)” value [2] was 78% and 79% and the “Population Hoechst High Intensity Objects (%)” value [2] was 8% and 7%. For the same compound, the “Population Membrane Permeable-Phenotype (%)” value [2] was 0%, the “Population Mitochondria Different-Phenotype (%)” value [2] was 33% and 51% and the “Population Mitotic Cells (%)” value [2] was 72% and 47%. The “Population Normal (%)” value [2] was 91% and 92%, the “Population Pyknosed Nuclei (%)” value [2] was 10% and 12% and the “Population Tubulin-Different-Phenotype (%)” value [2] was 31% and 18%. For the same compound, the “Total Cell Count” value [2] was 437 and 380, the “Population Apoptotic (%)” value [3] was 30% and 29% and the “Population Fragmented Nuclei (%)” value [3] was 8% and 7%. The “Population Healthy Nuclei (%)” value [3] was 79% and 83%, the “Population Hoechst High Intensity Objects (%)” value [3] was 2% and 7% and the “Population Membrane Permeable-Phenotype (%)” value [3] was 0%. The “Population Mitochondria Different-Phenotype (%)” value [3] was 21% and 31%, the “Population Mitotic Cells (%)” value [3] was 70% and the “Population Normal (%)” value [3] was 97% and 92%. For the same compound, the “Population Pyknosed Nuclei (%)” value [3] was 11% and 9%, the “Population Tubulin-Different-Phenotype (%)” value [3] was 20% and 13% and the “Total Cell Count” value [3] was 517 and 481. The “Population Apoptotic (%)” value [4] was 36% and 43%, the “Population Fragmented Nuclei (%)” value [4] was 10% and 8% and the “Population Healthy Nuclei (%)” value [4] was 79% and 82%. The “Population Hoechst High Intensity Objects (%)” value [4] was 6% and 8%, the “Population Membrane Permeable-Phenotype (%)” value [4] was 0% and the “Population Mitochondria Different-Phenotype (%)” value [4] was 24% and 39%. For the same compound, the “Population Mitotic Cells (%)” value [4] was 63% and 56%, the “Population Normal (%)” value [4] was 93% and 91% and the “Population Pyknosed Nuclei (%)” value [4] was 9%. For the same compound, the “Population Tubulin-Different-Phenotype (%)” value [4] was 15%, the “Total Cell Count” value [4] was 551 and 470 and the “Population Apoptotic (%)” value [5] was 26% and 33%. For the same compound, the “Population Fragmented Nuclei (%)” value [5] was 13% and 10%, the “Population Healthy Nuclei (%)” value [5] was 79% and 81% and the “Population Hoechst High Intensity Objects (%)” value [5] was 3% and 7%. For the same compound, the “Population Membrane Permeable-Phenotype (%)” value [5] was 1% and 0%, the “Population Mitochondria Different-Phenotype (%)” value [5] was 15% and 22% and the “Population Mitotic Cells (%)” value [5] was 73% and 66%. The “Population Normal (%)” value [5] was 97% and 92%, the “Population Pyknosed Nuclei (%)” value [5] was 6% and 7% and the “Population Tubulin-Different-Phenotype (%)” value [5] was 9% and 14%. For the same compound, the “Total Cell Count” value [5] was 866 and 611, the “Population Apoptotic (%)” value [6] was 24% and 25% and the “Population Fragmented Nuclei (%)” value [6] was 16% and 11%. The “Population Healthy Nuclei (%)” value [6] was 75% and 80%, the “Population Hoechst High Intensity Objects (%)” value [6] was 4% and the “Population Membrane Permeable-Phenotype (%)” value [6] was 1% and 0%. For the same compound, the “Population Mitochondria Different-Phenotype (%)” value [6] was 18% and 19%, the “Population Mitotic Cells (%)” value [6] was 75% and the “Population Normal (%)” value [6] was 95%. The “Population Pyknosed Nuclei (%)” value [6] was 7%, the “Population Tubulin-Different-Phenotype (%)” value [6] was 10% and 9% and the “Total Cell Count” value [6] was 781 and 689.
